Measurements as given in paper PMC2787711 (Biochimica et biophysica acta, 2009).
“Also recorded” adds a separate entry of the source.

Experiments:
bovine bc1 complex = bovine bc1 complex (Bos taurus, UniProt P00157+P13272); assay: Ubiquinol-cytochrome c reductase activity of purified bc1 complex; format: biochemical; details: for Selectivity Coefficient (comparison in words): IC50 bovine enzyme divided by IC50 yeast enzyme, Fig. 5
In short: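 Bovine heart bc1 complex, 2.5 nM, in phosphate pH 7.0 buffer with sucrose, EDTA, azide, KCN, dodecylmaltoside and 40 µM cytochrome c at 23 °C. Enzyme preincubated 1 min with increasing test compound; started with decylbenzoquinol; cytochrome c reduction read at 550 vs 539 nm. Duplicates averaged. IC50 taken from titration curves; Selectivity Coefficient = bovine IC50 / yeast IC50.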

[1] = target: center N of the yeast cytochrome bc1 complex (Saccharomyces cerevisiae, UniProt P00163+P08067); assay: Pre-steady-state reduction of cytochrome b through center N; format: biochemical; details: 2 µM NQ1, 3 µM stigmatellin, oxidized bc1 complex
In short: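 Stopped-flow rapid scanning at 24 °C: 1 µM oxidized yeast bc1 complex with 3 µM stigmatellin, with or without 2 µM test compound. Rapid-mixed with 30 µM 2,3-dimethoxy-5-methyl-6-decyl-1,4-benzoquinol. Cytochrome b reduction followed as absorbance time course at 562 and 578 nm; 12–19 data sets averaged.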

[2] = target: center P of the yeast cytochrome bc1 complex (Saccharomyces cerevisiae, UniProt P00163+P08067); assay: Pre-steady-state oxidant-induced reduction of cytochrome b through center P; format: biochemical; details: 2 µM inhibitor, bc1 complex pre-reduced with quinol, 3 µM antimycin
In short: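 Then 3 µM antimycin and 2 µM test compound added, 1 min further. Rapid-mixed with 3 µM cytochrome c; stopped-flow rapid-scanning spectroscopy at 24 °C. Absorbance change at 562 and 578 nm extracted; 12–19 data sets averaged.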

avian malaria = details: cited from earlier work
malaria = details: cited from earlier work
[3] = cited from earlier work

| SMILES | Selectivity Coefficient (comparison in words) (bovine bc1 complex) | inhibition of oxidant-induced reduction of cytochrome b through center P [2] | further results |
| --- | --- | --- | --- |
| CC(CCCCCC(F)(F)F)CC1=C(O)C(=O)c2ccccc2C1=O (centres unmarked) [NQ1, 2-OH-3-(2-Me-trifluorooctyl)-naphthoquinone] | higher selectivity than atovaquone | completely inhibited | effect on cytochrome b reduction through center N [1]: no effect; also recorded: identical, superimposed kinetic traces in the presence and absence |
| CCCCCCC(C)CC1=C(O)C(=O)c2c(C)cccc2C1=O (centres unmarked) [NQ2, 2-OH-3-(2-Me-octyl)-8-Me-naphthoquinone] | higher selectivity than atovaquone | – | – |
| Cc1cccc2c1C(=O)C(O)=C(CC(C)CCCCCC(F)(F)F)C2=O (centres unmarked) [NQ3, 2-OH-3-(2-Me-trifluorooctyl)-8-Me-naphthoquinone] | higher selectivity than atovaquone | – | – |
| CCCCCCC(C)CC1=C(O)C(=O)c2ccccc2C1=O (centres unmarked) [S-10576] | greatest selectivity | – | efficacy against avian malaria (avian malaria): effective; Selectivity Coefficient relative to that of atovaquone (bovine bc1 complex; Selectivity Coefficient = IC50 bovine enzyme divided by IC50 yeast enzyme): ~10 fold; efficacy in humans (malaria): ineffective; metabolism and excretion in vivo [3]: terminal two carbons of the side chain are modified by oxidation and the resulting more water soluble compound is rapidly excreted |
| O=C1C(O)=C([C@H]2CC[C@H](c3ccc(Cl)cc3)CC2)C(=O)c2ccccc21 [atovaquone, 2-[trans-4-(4’-chlorophenyl)cyclohexyl]-3-hydroxy-1,4-hydroxynaphthoquinone, reference compound] | – | greatly inhibited | – |
